GALR2 blocker: antagonists of human galanin receptor 2 (GALR2); O43603; 0.39% of 140,000 active; AID 828; inhibition, % at 4 µM; GALR2-expressing cells, antagonist mode; in the data active = inhibition above about 27%;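 also: cells stimulated with galanin 1-16 at roughly its EC80; 0% = agonist challenge control and 100% = basal control without agonist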
S1P2 blocker: antagonists of human S1P2 receptor; O95136; cell-based S1P2 antagonist assay, inhibition at 5 uM; 0.21% of 97,000 active; inhibition, % at 5 µM; in the data active = inhibition above about 45%;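 also: CRE beta-lactamase reporter cells expressing human S1P2 stimulated with S1P; 0% = agonist at EC80 alone and 100% = agonist plus reference antagonist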
Target sequence (O95136 whole entry, looked up): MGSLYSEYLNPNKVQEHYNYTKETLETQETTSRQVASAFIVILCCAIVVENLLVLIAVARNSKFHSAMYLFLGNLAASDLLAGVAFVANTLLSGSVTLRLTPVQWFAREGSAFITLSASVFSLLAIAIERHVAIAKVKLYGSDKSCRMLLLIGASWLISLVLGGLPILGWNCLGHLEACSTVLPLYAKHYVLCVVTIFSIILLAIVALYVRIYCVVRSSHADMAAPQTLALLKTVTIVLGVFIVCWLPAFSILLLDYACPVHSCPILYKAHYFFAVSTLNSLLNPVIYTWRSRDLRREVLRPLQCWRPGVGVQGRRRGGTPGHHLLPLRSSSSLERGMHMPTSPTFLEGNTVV
GALR2 ag: activates the human galanin receptor 2 | O43603 | GALR2-expressing cells, agonist activation read-out | activation, % (no concentration beside the values) | 0.48% of 140,000 active | AID 803; in the data active = activation above about 5%, passing the limit was not always enough;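 also: 0% = vehicle buffer wells and 100% = reference agonist at full effect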
S1P2 agonist: S1P2 (human) receptor agonism. activation, % at 4.5 µM. AID 729. 0.46% of 97,000 active. O95136. S1P2-expressing cell line, agonist reporter read-out; in the data active = activation above about 16%;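 also: 0% = vehicle low control and 100% = maximal reference agonist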
EphB4 ephrin blk: blocks human EphB4 binding to ephrin-B2. P54760. AID 720. inhibition, % at 7 µM. EphB4 LBD / TNYL-RAW-Alexa532 peptide, fluorescence polarization. 0.15% of 97,000 active;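 active = inhibition above the screen-wide mean inhibition plus 3 SD, cut at about 15% in these data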;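 also: 0% = DMSO wells and 100% = excess unlabeled TNYL-RAW peptide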
Rev-RRE block: disrupts HIV-1 Rev binding to RRE RNA. P05866. Rev peptide-RRE RNA binding, FRET. inhibition, % at 8 µM. 0.79% of 97,000 active;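 active = inhibition above the screen-wide mean plus 3 SD, cut at about 35% in these data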;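 also: 0% = median DMSO wells and 100% = median Neomycin B control wells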
Target sequence (P05866 whole entry, looked up): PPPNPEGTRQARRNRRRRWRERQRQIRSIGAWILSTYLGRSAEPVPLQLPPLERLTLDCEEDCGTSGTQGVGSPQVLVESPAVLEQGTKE
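Test system: Cy5-tagged RRE RNA duplex with fluorescein-tagged Rev peptide; Probe or stimulus: labelled Rev peptide; Schedule: 5 min preincubation and 15 min binding, 25 °C; Signal: FRET fluorescence readout; Evaluation: % inhibition from 671/540 nm acceptor-to-donor ratio, scaled between controls; Control set: DMSO and neomycin B.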
Starred values were filed as active, the others as inactive; [ ] = dose if it differs, or a comment. Compounds with a hit are over-represented: about 1.8% of the library has one in this group of screens.

O=[N+]([O-])c1ncn(Cc2c(Cl)cccc2Cl)n1 was read as GALR2 blocker 0.1 and GALR2 ag -0.4.
Cc1cc(/C=N/n2cnnc2)c(C)n1-c1ccc(Cl)cc1 was read as GALR2 blocker -11.0 and GALR2 ag 0.4.
`CCN(CC)S(=O)(=O)c1ccc(N2CCOCC2)c(NC(=O)Cc2cccc3ccccc23)c1` gave GALR2 blocker 8.3 and GALR2 ag 0.1.
Screening c1ccc(-c2nc(N3CCNCC3)nc3ccccc23)cc1 returned GALR2 blocker 13.3, S1P2 blocker -17.9, GALR2 ag 7.8, S1P2 agonist 20.4*, EphB4 ephrin blk 3.1 and Rev-RRE block -3.7.
For COc1ccc(C2=Nn3c(nnc3C3CCCCC3)SC2)cc1OC the results were GALR2 blocker -13.1, S1P2 blocker -88.4, GALR2 ag 1.9, S1P2 agonist 36.4*, EphB4 ephrin blk 2.3 and Rev-RRE block 3.1.
For CCOC(=O)c1cc2c(=O)n3ccccc3nc2n(C(C)C)c1=NC(=O)c1ccncc1 the results were GALR2 blocker -9.2, S1P2 blocker -7.7, GALR2 ag 7.2, S1P2 agonist 17.6*, EphB4 ephrin blk 2.1 and Rev-RRE block 1.2.
`COc1cccc(-n2cnc3scc(-c4cccs4)c3c2=O)c1` gave GALR2 blocker 4.9, S1P2 blocker -42.4, GALR2 ag -3.1, S1P2 agonist 1.1, EphB4 ephrin blk 3.1 and Rev-RRE block 7.0.
For O=C(CC1SC(=NCCc2ccccc2)N(/N=C/c2cccs2)C1=O)Nc1ccc(Cl)cc1 (centres undefined) the results were GALR2 blocker -9.8 and GALR2 ag -1.0.
For CC(C)c1ccccc1NC(=S)NCc1ccccc1F the results were GALR2 blocker -0.7 and GALR2 ag -0.7.
`CCCCn1c(N)c(S(=O)(=O)c2ccc(C)cc2)c2nc3ccccc3nc21` gave GALR2 blocker -4.1 and GALR2 ag 0.5.
Screening CCSc1nc2ccccc2n1CC(=O)N1CCCCC1 returned GALR2 blocker 1.8, S1P2 blocker 11.5, GALR2 ag -1.3, S1P2 agonist -1.5, EphB4 ephrin blk 2.0 and Rev-RRE block 7.5.
For O=C(Nc1ccc(F)cc1)C(Sc1nc2ccccc2[nH]1)c1ccccc1 (centres undefined) the results were GALR2 blocker 4.0 and GALR2 ag -0.6.
For CC(=O)Nc1ccccc1O the results were GALR2 blocker -8.8 and GALR2 ag -1.1.
For COc1ccc(C2=Nn3c(nnc3-c3ccccc3)SC2)cc1OC the results were GALR2 blocker -7.3, S1P2 blocker -36.7, GALR2 ag 3.8, S1P2 agonist 27.2*, EphB4 ephrin blk -1.1 and Rev-RRE block -3.4.
Screening O=C(N/N=C/c1cc(Cl)ccc1O)C(=O)Nc1ccccc1OC(F)(F)C(F)F returned GALR2 blocker 26.3 and GALR2 ag -1.4.
N#C/C(=C\c1cc(Cl)cc(Cl)c1O)C(=O)NC1CCCCC1 was read as GALR2 blocker -17.8, S1P2 blocker 13.6, GALR2 ag -1.8, S1P2 agonist -6.8, EphB4 ephrin blk 7.5 and Rev-RRE block 44.6*.
`CCc1ccc(NC(=O)C2(c3ccccc3)CC2(Cl)Cl)cc1` (centres undefined) gave GALR2 blocker 4.9, S1P2 blocker 4.0, GALR2 ag -1.8, S1P2 agonist 25.2*, EphB4 ephrin blk -0.7 and Rev-RRE block 8.2.
`CCOc1ccc(NC(=O)CCN2CCN(S(=O)(=O)c3ccc(Cl)cc3)CC2)cc1` gave GALR2 blocker -9.9, S1P2 blocker -1.0, GALR2 ag 269.0*, S1P2 agonist -5.8, EphB4 ephrin blk 2.5 and Rev-RRE block 1.6.
CCc1ccc(CCC(=O)Nc2sc3c(c2C#N)CCCC3)o1 was read as GALR2 blocker -6.4, S1P2 blocker -7.0, GALR2 ag 0.2, S1P2 agonist -4.8, EphB4 ephrin blk 0.6 and Rev-RRE block -2.4.
COCCCNC(=O)c1c(N)n(-c2ccc(S(N)(=O)=O)cc2)c2nc3ccccc3nc12 was read as GALR2 blocker 3.8, S1P2 blocker -20.4, GALR2 ag 3.3, S1P2 agonist 10.2, EphB4 ephrin blk 5.9 and Rev-RRE block 2.9.
CCOC(=O)c1ccc(N2CC(O)=C(c3nc4ccccc4c(=O)[nH]3)C2=N)cc1 was read as GALR2 blocker -0.7, S1P2 blocker -3.4, GALR2 ag -2.5, S1P2 agonist 0.2, EphB4 ephrin blk 3.1 and Rev-RRE block 68.3*.
`CCN1CC=C2C(C#N)=C(N)C(C#N)(C#N)[C@H](c3cccc(OC)c3OC)[C@H]2C1` gave GALR2 blocker 6.5, S1P2 blocker 2.2, GALR2 ag 1.3, S1P2 agonist -0.7, EphB4 ephrin blk -8.0 and Rev-RRE block 65.1*.
`Cc1cc(C(=O)Nn2c(-c3ccc(Br)cc3)nc3ccccc3c2=O)ccc1[N+](=O)[O-]` gave GALR2 blocker 6.7 and GALR2 ag 0.1.
For CCOC(=O)c1cc2c(=O)n3ccccc3nc2n(CCOC)c1=NC(=O)c1ccncc1 the results were GALR2 blocker -11.3, S1P2 blocker -14.5, GALR2 ag 7.5*, S1P2 agonist 19.0*, EphB4 ephrin blk -1.4 and Rev-RRE block -1.0.
Cc1ccc(C)c(OCCn2cc(/C=C(\C#N)C(=O)NCc3ccco3)c3ccccc32)c1 was read as GALR2 blocker -5.4 and GALR2 ag 0.0.
`O=C(Nc1ccc(Cl)cc1)c1cccs1` gave GALR2 blocker 13.6, S1P2 blocker 10.1, GALR2 ag 0.3, S1P2 agonist -0.7, EphB4 ephrin blk 7.8 and Rev-RRE block 3.2.
For CN(C)Cc1ccccc1COc1ccccc1 the results were GALR2 blocker -11.1 and GALR2 ag -0.8.
For CC1(C)Cc2c(C#N)c(N3CCN(C(=O)c4ccccc4Cl)CC3)nc(-c3ccco3)c2CS1 the results were GALR2 blocker -19.6, S1P2 blocker -13.7, GALR2 ag -118.8, S1P2 agonist -2.4, EphB4 ephrin blk -1.8 and Rev-RRE block 50.8*.
`COc1ccc(OC)c(NC(=O)CSc2nc3c(c(=O)n(C)c(=O)n3C)n2C)c1` gave GALR2 blocker 6.7, S1P2 blocker -42.0, GALR2 ag 0.2, S1P2 agonist 17.5*, EphB4 ephrin blk -6.5 and Rev-RRE block 0.1.
`COc1cc(-c2nnc(COC(=O)c3c4c(nc5ccccc35)CCCC4)o2)cc(OC)c1OC` gave GALR2 blocker -2.4, S1P2 blocker -20.6, GALR2 ag -1.1, S1P2 agonist 42.8*, EphB4 ephrin blk -8.7 and Rev-RRE block -5.9.
For O=C(O)CCCC(=O)N1CCN(c2nc(-c3ccccc3)c3ccccc3n2)CC1 the results were GALR2 blocker 12.6, S1P2 blocker -6.5, GALR2 ag -1.2, S1P2 agonist 37.9*, EphB4 ephrin blk -7.3 and Rev-RRE block -6.6.
`COn1cnnc1-c1ccccc1` gave GALR2 blocker 2.4, S1P2 blocker 22.6, GALR2 ag -1.7, S1P2 agonist -5.2, EphB4 ephrin blk -8.5 and Rev-RRE block 40.5*.
Screening Cc1cccc2nc(-c3ccccc3)nc(N[C@@H](CO)c3ccccc3)c12 returned GALR2 blocker -0.1 and GALR2 ag -0.3.
